Results reported in PMC9673105 (Poultry Science, 2022).
Where two headings read alike, the source gives them in different places.

Legend:
POMC = experiment: Hypothalamic POMC mRNA; type: in vivo; settings: chicken
How it was run: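 3-wk-old male chicks, randomized into four groups (N ≥ 3), given test peptide intravenously at 10, 50 or 100 ng/g BW, or PBS as control. Hypothalami collected 6, 12 and 24 h post-injection. EvaGreen qRT-PCR with melting-curve and agarose-gel specificity checks. mRNA normalised to β-actin and expressed as fold of PBS group. One-way ANOVA with Dunnett's test.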

human GALR2 = settings: ref Kim et al., 2014, Cohen et al., 2020; cited from earlier work
human GALR3 = settings: ref Kim et al., 2014, Cohen et al., 2020; cited from earlier work
zebrafish GALR2a = settings: ref Kim et al., 2014, Cohen et al., 2020; cited from earlier work
zebrafish GALR2b = settings: ref Kim et al., 2014, Cohen et al., 2020; cited from earlier work
tilapia GALR2a = settings: ref Kim et al., 2014, Cohen et al., 2020; cited from earlier work
tilapia GALR2b = settings: ref Kim et al., 2014, Cohen et al., 2020; cited from earlier work
Xenopus GALR2b = settings: ref Kim et al., 2014, Cohen et al., 2020; cited from earlier work
Xenopus GALR3 = settings: ref Kim et al., 2014, Cohen et al., 2020; cited from earlier work
GALR1 = settings: ref Kim et al., 2014, cited from earlier work
mice = settings: cited from earlier work
goldfish = settings: injection, ref Wong et al., 2013; cited from earlier work
Siberian sturgeon = settings: ref Tian et al., 2020, cited from earlier work
[1] = cited from earlier work
GALR2 = settings: mouse; ref Lin et al., 2015; cited from earlier work
[2] = system: luteinizing hormone (LH) release; settings: ewe; ref Lomet et al., 2020; cited from earlier work
[3] = system: hypothalamic neuropeptides; settings: goldfish; ref Wong et al., 2013; cited from earlier work
[4] = system: hypothalamic neuropeptides; settings: zebrafish; ref Zheng et al., 2017; cited from earlier work
[5] = system: hypothalamic neuropeptides; settings: mouse; ref Lv et al., 2020; cited from earlier work
[6] = system: hypothalamic neuropeptides; settings: orange-spotted grouper; ref Li et al., 2016; cited from earlier work

SPX: Spexin, novel neuropeptide; mature peptide with 14 amino acid residues, of various species in cited literature
POMC mRNA level (in words) (POMC): failed to change the mRNA level of POMC | receptor activation (human GALR2): could activate | receptor activation (human GALR3): could activate | receptor activation (zebrafish GALR2a): could activate | receptor activation (zebrafish GALR2b): could activate | receptor activation (tilapia GALR2a): could activate | receptor activation (tilapia GALR2b): could activate | receptor activation (Xenopus GALR2b): could activate | receptor activation (Xenopus GALR3): could activate | receptor activation (GALR1; GALR1, Cohen et al., 2020): not GALR1 | activation of GALR1 (GALR1): incompetent in activating GALR1 | feeding (mice; intraperitoneal (IP) injection, ref Lv et al., 2020, Wong et al., 2021b): feeding inhibition | feed intake (mice; peripheral, ref Lv et al., 2020): suppresses feed intake | feed consumption (goldfish): observably decreased | feed consumption (Siberian sturgeon; injection): observably decreased | feeding (Siberian sturgeon; intraperitoneal (IP) injection): feeding inhibition | body weight ([1]; rodents with diet-induced obesity, ref Walewski et al., 2014): lose weight | body weight ([1]; rodents, ref Kolodziejski et al., 2021): weight loss | bowel movement via SPX-dependent GALR2 activation (GALR2): could enhance bowel movement | basal and KISS-induced luteinizing hormone (LH) release [2]: does not impact | POMC expression [3]: could elevate POMC expression | POMC expression [4]: could elevate POMC expression | POMC mRNA level [5]: failed to change the mRNA level of POMC | POMC expression [6]: could elevate POMC expression
